# Measurements as given in ChEMBL document CHEMBL1143004, “Structure-activity relationship among purpurinimides and bacteriopurpurinimides: trifluoromethyl substituent enhanced the photosensitizing efficacy” (J Med Chem, 2007).
# Assays:
# [1] = Ratio of drug level in tumor to skin of C3H mouse bearing RIF tumors after 24 hrs by IRS; type: ADME; settings: in vivo
# In short: (§1)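 In vivo reflectance spectroscopy in female C3H/RIF or BALB/c/colon-26 mice. Baseline spectrum recorded via fiber bundles on tumor plus overlying skin and on normal skin. Drug 2.5–5.0 µmol/kg i.v. by tail vein, then spectra recorded up to 2 days. Post- to pre-injection spectral ratio compared in tumor versus skin. n = 3.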
# [2] = Ratio of drug level in tumor to skin of Balb/C mouse implanted with colon26 tumor after 24 hrs by IRS; type: ADME; settings: in vivo; in short: as §1
# Colon 26 = test: Photosensitizing efficacy in Balb/C mouse implanted with colon26 tumors measured as tumor free at 0.7 umol/kg and light dose 135 J/cm2 after 90 days; type: functional
# In short: (§2)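 Female C3H mice given s.c. RIF cells (3 × 10⁵) or female BALB/c mice given colon-26 cells (1 × 10⁶), both on right posterior shoulder. Drug in 1% Tween 80/HBSS given i.v. the day before light, hair depilated. At 24 h p.i., restrained unanaesthetized mice (10/group) got a 1 cm² argon-pumped dye laser spot, 135 J/cm² at 75 mW/cm². Tumor volume L·W²/2; cure = no palpable tumor.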
# [3] = Photosensitizing efficacy in C3H mouse bearing RIF tumors measured as tumor free at 0.7 umol/kg and light dose 135 J/cm2 after 90 days; type: functional; in short: as §2
# [4] = Photosensitizing efficacy in C3H mouse bearing RIF tumors measured as tumor free at 0.4 umol/kg and light dose 135 J/cm2 after 60 days; type: functional; in short: as §2
# RIF = test: Photosensitizing efficacy in RIF cells after 48 hrs by MTT assay in presence of light; type: functional, cell-based
# In short: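 RIF cells, 5 × 10³/well, seeded in α-MEM with 10% FCS. Next day drug added at 1.25–20 µM (formulated in 1% Tween 80/5% dextrose, diluted in medium), 24 h dark at 37 °C. Medium replaced, then 708 nm (purpurinimides) or 791 nm (bacteriopurpurinimides) at 3.2 mW/cm², 0.5–20 J/cm². After 48 h dark, MTT 4 h, DMSO, A560. Survival relative to dark and light controls; four wells per point, SD from three experiments.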
SMILES,Ratio [1],also measured
CCC1=C(C)c2cc3[nH]c(cc4nc(c5c6[nH]c(cc1n2)c(C)c6C(=O)N(Cc1cc(C(F)(F)F)cc(C(F)(F)F)c1)C5=O)[C@@H](CCC(=O)OC)[C@@H]4C)c(C)c3C(C)OC (stereo partly drawn),2.48,
CC[C@@H]1c2cc3[nH]c4c(c5nc(cc6[nH]c(cc(n2)[C@H]1C)c(C(C)OC)c6C)[C@@H](C)[C@@H]5CCC(=O)OC)C(=O)N(Cc1cc(C(F)(F)F)cc(C(F)(F)F)c1)C(=O)c4c3C (stereo partly drawn),1.91,
CCCCCCCOC(C)c1c(C)c2cc3nc(c4c5[nH]c(cc6nc(cc1[nH]2)C(C)=C6CC)c(C)c5C(=O)N(Cc1cc(C(F)(F)F)cc(C(F)(F)F)c1)C4=O)[C@@H](CCC(=O)OC)[C@@H]3C (stereo partly drawn),1.97,
CCCCOC(C)c1c(C)c2cc3nc(c4c5[nH]c(cc6nc(cc1[nH]2)C(C)=C6CC)c(C)c5C(=O)N(Cc1cc(C(F)(F)F)cc(C(F)(F)F)c1)C4=O)[C@@H](CCC(=O)Nc1ccc(CC(CN(CCN(CC(=O)O)CC(=O)O)CC(=O)O)N(CC(=O)O)CC(=O)O)cc1)[C@@H]3C (stereo partly drawn),3.68,Ratio [2]: 5.06; Activity (Colon 26): 70%; Activity [3]: 70%
CCCCCCCCCCCCOC(C)c1c(C)c2cc3nc(c4c5[nH]c(cc6nc(cc1[nH]2)[C@@H](C)[C@@H]6CC)c(C)c5C(=O)N(Cc1cc(C(F)(F)F)cc(C(F)(F)F)c1)C4=O)[C@@H](CCC(=O)OC)[C@@H]3C (stereo partly drawn),8.89,Activity [4]: 60%
CCCCOC(C)c1c(C)c2cc3nc(c4c5[nH]c(cc6nc(cc1[nH]2)[C@@H](C)[C@@H]6CC)c(C)c5C(=O)N(Cc1cc(C(F)(F)F)cc(C(F)(F)F)c1)C4=O)[C@@H](CCC(=O)OC)[C@@H]3C (stereo partly drawn),5.3,
CCCCCCCCCCCCOC(C)c1c(C)c2cc3nc(c4c5[nH]c(cc6nc(cc1[nH]2)C(C)=C6CC)c(C)c5C(=O)N(Cc1cc(C(F)(F)F)cc(C(F)(F)F)c1)C4=O)[C@@H](CCC(=O)OC)[C@@H]3C (stereo partly drawn),1.82,Activity [4]: 50%
CCCCOC(C)c1c(C)c2cc3nc(c4c5[nH]c(cc6nc(cc1[nH]2)C(C)=C6CC)c(C)c5C(=O)N(Cc1cc(C(F)(F)F)cc(C(F)(F)F)c1)C4=O)[C@@H](CCC(=O)OC)[C@@H]3C (stereo partly drawn),4.76,Ratio [2]: 3.38; Activity (RIF): Dose-dependent effect; Activity (Colon 26): 30%; Activity [3]: 30%
CCCCCCCOC(C)c1c(C)c2cc3nc(c4c5[nH]c(cc6nc(cc1[nH]2)[C@@H](C)[C@@H]6CC)c(C)c5C(=O)N(Cc1cc(C(F)(F)F)cc(C(F)(F)F)c1)C4=O)[C@@H](CCC(=O)OC)[C@@H]3C (stereo partly drawn),6.87,
